A selection: hits, their analogues and other compounds. The true share with any hit is near 2.6%.
MEKK3 PB1 HTS = modulators of MEKK3-MEK5 PB1 binding, primary screen, biochemical, wildtype MEKK3, multiplex bead flow cytometry, Alexa488-MEK5. Mitogen-activated protein kinase kinase kinase 3 (Homo sapiens), Q99759. bead-based flow cytometry, Alexa488-MEK5 binding to MEKK3; actives lie on both sides; 0 = blocked by unlabeled MEK5, 100 = vehicle. binding response (% of control), % at 10 µM. 290,000 tested, 1.4% active. AID 1529, 2009;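 active = binding response more than 3 SD above or below the average of its plate-row segment, actives on both sides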;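 note: Alexa488 bead fluorescence after subtracting the streptavidin-only scavenger bead signal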
Target sequence (Q99759 whole entry, looked up): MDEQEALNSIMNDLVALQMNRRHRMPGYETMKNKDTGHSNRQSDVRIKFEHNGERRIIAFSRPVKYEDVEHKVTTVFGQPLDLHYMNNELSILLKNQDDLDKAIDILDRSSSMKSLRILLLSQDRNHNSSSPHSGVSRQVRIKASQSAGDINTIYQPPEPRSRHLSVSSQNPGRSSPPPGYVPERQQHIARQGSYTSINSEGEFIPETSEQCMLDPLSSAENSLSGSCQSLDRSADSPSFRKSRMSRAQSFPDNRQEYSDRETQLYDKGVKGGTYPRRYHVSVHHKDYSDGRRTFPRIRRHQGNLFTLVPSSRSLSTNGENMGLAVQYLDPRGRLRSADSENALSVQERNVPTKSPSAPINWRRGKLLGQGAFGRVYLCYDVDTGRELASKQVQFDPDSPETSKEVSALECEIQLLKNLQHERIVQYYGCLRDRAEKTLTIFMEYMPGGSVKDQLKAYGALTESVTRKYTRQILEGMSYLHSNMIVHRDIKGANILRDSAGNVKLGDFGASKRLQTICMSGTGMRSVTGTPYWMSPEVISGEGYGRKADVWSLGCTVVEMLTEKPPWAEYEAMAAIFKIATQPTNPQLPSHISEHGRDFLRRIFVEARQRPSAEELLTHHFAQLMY
MEKK2wt PB1 HTS = modulators of MEK5 binding to wildtype MEKK2, primary screen, biochemical, multiplex bead flow cytometry, Alexa488-MEK5; Mitogen-activated protein kinase kinase kinase 2 (Homo sapiens), Q9Y2U5; Alexa488-MEK5 binding to MEKK2 WT; actives lie on both sides; binding response (% of control), % at 10 µM; 290,000 tested, 1.1% active; in the data active = binding response below about 67% or above about 130%
MEKK2mut PB1 HTS = MEK5 binding signal on mutant MEKK2 PB1, primary screen, biochemical, multiplex bead flow cytometry, Alexa488-MEK5; Alexa488-MEK5 binding to MEKK2 mutant; percent response, % at 10 µM; 290,000 tested, 0.35% active; AID 1530, 2009; in the data active = percent response above about 24%, passing the limit was not always enough
Lipid droplet = inhibitors of hepatocyte lipid droplet formation, primary screen, imaging, high-throughput imaging, BODIPY stain | AML12 mouse hepatocytes, oleate lipid droplets | 240,000 tested, 0.4% active | inhibition, % at 6.5 µM;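 active = lipid droplet intensity inhibited by at least 50%, with more than 500 cells counted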
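Test system: AML12 hepatocytes (mouse); reagent: oleate loading, 100 µM; dosing: one dose, 6.5 µM compound; incubation: overnight exposure; signal: fluorescence imaging, 20x objective, two fields per well; read-out basis: % inhibition of corrected integrated BODIPY droplet signal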
MEKK2wt confirm = modulators of MEK5 binding to wildtype MEKK2, confirmation, biochemical, single concentration, multiplex bead flow cytometry | shares compounds with MEKK3 PB1 HTS | Alexa488-MEK5 binding to MEKK2 WT; actives lie on both sides | binding response (% of control), % at 10 µM | 5,900 tested, 2.4% active | AID 1892, 2009; in the data active = binding response below about 16% or above about 210%; inactive = in between
MEKK2mut confirm = mutant MEKK2 PB1-MEK5 binding signal retest – biochemical, single concentration, multiplex bead flow cytometry, confirmation; shares compounds with MEKK3 PB1 HTS; Alexa488-MEK5 binding to MEKK2 mutant; percent response, % at 10 µM; 5,900 tested, 2% active; AID 1893, 2009; in the data active = percent response mostly above about 71%, no sharp cut-off; inactive = mostly below about 38%;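 note: higher means compound restores mutant binding toward wildtype level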
MEKK3 confirm = MEKK3 wild-type PB1 binding to MEK5, inhibitors, confirmation, biochemical, bead multiplex flow cytometry, single concentration, wildtype; shares compounds with MEKK3 PB1 HTS; Alexa488-MEK5 binding to MEKK3; active compounds read low; binding response (% of control), % at 10 µM; 5,900 tested, 1.8% active; AID 1894, 2009;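 active = binding response below 72% of control, or above a set upper limit, though filed actives all read lower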;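 note: 100% = DMSO only wells and 0% = binding blocked by excess unlabeled MEK5; lower values mean stronger disruption of MEK5 binding to MEKK3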
Active calls of the source: *; nt = no result given; [ ] = another dose, or the depositor's remark.

SMILES | MEKK3 PB1 HTS | MEKK2wt PB1 HTS | MEKK2mut PB1 HTS | Lipid droplet | MEKK2wt confirm | MEKK2mut confirm | MEKK3 confirm
COc1ccc(-c2c(C)n([O-])c3c([n+]2=O)CCCCC3)cc1 | 135* | 104 | -1 | 9 | 103 | 2 | 102
CC(=O)Nc1ccc(-c2nc3c(C)cccc3[nH]2)cc1 | 3.0*[inhibitor] | 3.0*[inhibitor] | -14 | 0 | 114 | 6 | 104
CCOC(=O)c1ccc(N2CCCCC2)c(NS(=O)(=O)c2ccc(C)cc2)c1 | 96 | 86 | -8 | -49 | nt | nt | nt
COc1ccc(CN2CCC(C)CC2)cc1OCc1ccccc1 | 103 | 105 | 8 | -12 | nt | nt | nt
CN(C)CCN1CCc2ccccc21 | 100 | 144* | 11 | 7 | 152 | 38 | 97
Cc1ccc(-n2cc(CNCCCn3ccnc3C)c(-c3ccc(F)cc3)n2)cc1 | 115 | 306* | 178* | -5 | 204 | 77* | 116
Cc1ccc(NCC(=O)N/N=C/c2ccncc2)cc1 | 137* | 127 | 6 | 0 | 110 | 8 | 108
CCOC(=O)c1ccc(NC(=O)CNC(=O)C23CC4CC(CC(C4)C2)C3)cc1 | 109 | 107 | 4 | nt | nt | nt | nt
COc1ccccc1C(=O)Nc1ccc2c(c1)nc1n2CCN(Cc2ccccc2)C1 | 76 | 85 | -8 | 25 | nt | nt | nt
C#CCOCCOCCOCCNc1nc(N2CCN(C(=O)C(Cc3ccc(O)cc3)n3cc(C(N)CC(C)C)nn3)CC2)nc(N2CCN(C(=O)C(Cc3cc4ccccc4[nH]3)n3cc(C(N)Cc4ccc(O)cc4)nn3)CC2)n1 (configuration not stated) | 117 | 258* | 112* | 18 | 221* | 86* | 118
O=C(CN1CCN(S(=O)(=O)c2ccccc2)CC1)Nc1ccccc1Cl | 106 | 107 | 6 | -17 | nt | nt | nt
O=C(NNC(=O)c1cccs1)c1ccc(Cl)c(Cl)c1 | 149* | 109 | 2 | -2 | 97 | -2 | 97
Cc1ccccc1S(=O)(=O)Cc1ccc(C(=O)NCc2ccccc2)o1 | 100 | 103 | 0 | 0 | nt | nt | nt
C=CCc1ccccc1OCC(O)CN1CCN(CCN2C(=O)c3cccc4cccc(c34)C2=O)CC1 (configuration not stated) | 111 | 193* | 23 | -14 | 155 | 17 | 105
CCNC(=O)C(=O)NCc1ccncc1 | 97 | 99 | 0 | 3 | nt | nt | nt
Cc1cccc(C)c1OCc1cc(C(=O)N(Cc2nccn2C)C(C)C)no1 | 96 | 99 | -3 | -6 | nt | nt | nt
Cc1nc2ccccc2nc1N1CCCCC1 | 98 | 101 | 4 | nt | nt | nt | nt
CCCCNC(=S)Nc1ccc(-c2nc3ccc(C)cc3s2)cc1 | 134* | 105 | 0 | 15 | 105 | 3 | 107
CCOC(=O)c1c(CN2CCN(Cc3ccccc3)CC2)n(C)c2cc(Br)c(OC)cc12 | 105 | 135* | 7 | -18 | 173 | 38 | 108
O=C(CN1C(=O)NC2(CCOc3ccccc32)C1=O)NCC(F)(F)F (configuration not stated) | 100 | 98 | 0 | -11 | nt | nt | nt
COc1c(S(=O)(=O)NCCCn2ccnc2)ccc(Cl)c1Cl | 112 | 123 | 16 | -2 | nt | nt | nt
Cc1nc2c3cc(F)ccc3n(Cc3ccccc3F)c2s1 | 140* | 109 | -1 | 6 | 89 | -16 | 89
O=C(NCCN1CCCCCC1)c1ccc(N2CCCC2=O)cc1 | 101 | 145* | 9 | -18 | 127 | 20 | 103
CCn1nnnc1SCC(=O)NC1Cc2ccccc2C1 | 89 | 95 | -25 | 1 | nt | nt | nt
COC(=O)c1ccc(NS(=O)(=O)c2ccccc2)o1 | 101 | 95 | -6 | 22 | nt | nt | nt
SMILES | MEKK3 PB1 HTS | MEKK2wt PB1 HTS | MEKK2mut PB1 HTS | Lipid droplet | MEKK2wt confirm | MEKK2mut confirm | MEKK3 confirm
COc1ccc(CN(C(=O)Cn2nnc(-c3ccc(C)o3)n2)C(C(=O)NCC2CCCO2)c2ccco2)cc1 (configuration not stated) | 88 | 82 | -8 | -3 | nt | nt | nt
CCn1nnnc1-c1ccc(OC)c(S(=O)(=O)Nc2ccc(S(N)(=O)=O)cc2)c1 | 89 | 92 | -1 | -3 | nt | nt | nt
O=C(NCCc1c[nH]c2ccccc12)C(=O)NCC(c1ccco1)N1CCN(c2ccccc2F)CC1 (configuration not stated) | 99 | 103 | -1 | 29 | nt | nt | nt
CC(C)=CCC/C(C)=C/CC(C)(C)CNCCN1CCNCC1 | 119 | 163* | 21 | nt | 111 | 12 | 105
CN1CCN(Cc2cc(Cl)c3cccnc3c2OC(=O)c2cccs2)CC1 | 72*[inhibitor] | 94 | -1 | 9 | 105 | -1 | 100
Cc1cc(NCCCn2ccnc2)n2nc(C)c(-c3ccccc3)c2n1 | 88 | 98 | 1 | 7 | nt | nt | nt
COc1ccccc1N1CCN(S(=O)(=O)c2ccccc2F)CC1 | 45*[inhibitor] | 63 | -21 | 10 | 106 | 6 | 102
CCOc1ccc(CN(C)C(C)C(=O)Nc2ccc([N+](=O)[O-])cc2Cl)cc1OC (configuration not stated) | 139* | 98 | -2 | -32 | 103 | 3 | 100
Cc1[nH]c2ccc(C(=O)NCCCN3CCCC3)cc2c1C | 104 | 127 | 15 | 4 | nt | nt | nt
O=c1ccc(-c2ccc(S(=O)(=O)Nc3cccc(Br)c3)o2)n[nH]1 | 100 | 101 | 7 | -3 | nt | nt | nt
Cc1c(C)n(Cc2ccccc2)c2ccc(C(=O)OCCCN(C)C)cc12 | 105 | 158* | -2 | -48 | 151 | 39 | 104

Bioassay records (PubChem BioAssay)
